Pf gametocyte: kills late stage P. falciparum gametocytes; P. falciparum stage V gametocytes, ATP luminescence, 24 h; inhibition, % at 10.9 µM; hit rate 0.065% among 150,000;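 active = inhibition above the mean plus 3 SD of compounds within the control limits, set per campaign, cut at about 38% in these data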;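 note: 0% = DMSO wells and 100% = medium only without gametocytes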
Hsp70 activator: Hsp70 transcriptional activation, primary screen; HeLa Hsp70 promoter luciferase reporter, luminescence; scaled: vehicle 0, proteasome-inhibitor control 100%; activation, % at 10 µM; hit rate 0.04% among 200,000;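 active = activation above the mean across all tested compounds plus 3 SD, cutoff set per campaign, cut at about 5.5% in these data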;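 note: 100% = MG132 at 30 µM as the positive control and 0% = DMSO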
Wee1 stabilizer: inhibitors of human Wee1 degradation. P30291. hit rate 1.2% among 220,000. HeLa Luc-Wee1K328M stability, luciferase luminescence; 100% = proteasome inhibitor MG132 effect. reporter increase, % at 5 µM;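 active = activation above the mean of all tested compounds plus 3 SD, set per screening run, cut at about 8.8% in these data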;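 note: cells exposed to compound for 20 h before luminescence read; 0% = DMSO alone and 100% = MG132 at 30 µM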
Mdm2 ligase inh: Mdm2 E3 ligase (human) inhibition. Q00987. cell-based MDM2 ubiquitination luciferase reporter, 2 h; 0 = plate control, 100 = twice control, blank-subtracted. signal enhancement, % at 5 µM. hit rate 0.11% among 210,000. AID 1230;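 active = signal enhancement of 30% or more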;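 note: luminescence tracks abundance of the self-degrading MDM2-luciferase fusion protein; higher signal means inhibition of MDM2 E3 ligase activity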
Target sequence (Q00987 whole entry, looked up, the tested form may be a part): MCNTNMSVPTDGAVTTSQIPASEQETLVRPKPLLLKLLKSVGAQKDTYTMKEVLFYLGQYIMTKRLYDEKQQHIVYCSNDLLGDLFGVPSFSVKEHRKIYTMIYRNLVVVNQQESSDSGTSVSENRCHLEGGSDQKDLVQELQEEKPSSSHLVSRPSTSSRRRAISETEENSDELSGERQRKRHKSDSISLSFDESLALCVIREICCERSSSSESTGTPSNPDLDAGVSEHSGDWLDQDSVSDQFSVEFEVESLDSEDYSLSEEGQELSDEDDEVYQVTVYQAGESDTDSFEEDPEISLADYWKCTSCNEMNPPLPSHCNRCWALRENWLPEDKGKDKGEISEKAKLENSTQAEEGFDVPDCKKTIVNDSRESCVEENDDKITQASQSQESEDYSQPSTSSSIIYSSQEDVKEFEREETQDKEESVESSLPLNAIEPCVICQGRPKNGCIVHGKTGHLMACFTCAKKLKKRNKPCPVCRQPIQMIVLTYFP
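Buffer or medium: Cells held in DMEM | Assay system: Stable mammalian line carrying autodegrading MDM2–luciferase fusion reporter | Quantity: 2000 cells/well | Times: 4 h settle plus 2 h compound, 37 °C | Doses: One concentration, 5 µM, with 0.2% DMSO | Technique: Luminescence with SteadyLite reagent, 15 min at room temperature | Benchmarks: Plate controls and plate blanks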
* hit, by the source's call; nt = not tested or not shown. An excerpt weighted towards active compounds, which were near 1.3% of everything screened.

SMILES	Pf gametocyte	Hsp70 activator	Wee1 stabilizer	Mdm2 ligase inh
Fc1ccc(-c2n[nH]c(=S)n2-c2ccc3c(c2)OCCO3)cc1	nt	0	9.1*	-2
O=C(Nc1ccccc1-c1nc2ccccc2[nH]1)c1ccc(S(=O)(=O)N2CCCCC2)cc1	nt	1	0	-18
CC(C1CC1)N(Cc1ccccc1)C(=S)Nc1ccccc1 (centres undefined)	1	0	9.6*	-2
CCCCOC(=O)Nc1ccc(N2CCCCC2)cc1	13	0	9.1*	-42
CCOC(=O)c1ccc(NC(=O)/C=C/c2cccs2)cc1	0	0	11*	-13
O=C1NC(=O)c2cc(NC(=O)C3COc4ccccc4O3)ccc21 (centres undefined)	nt	0	-2	43*
CC(C)N1CCC(N2CCN(CC#Cc3ccccc3)CC2CCO)CC1 (centres undefined)	nt	0	16*	-22
CS(=O)(=O)N(Cc1ccc(C(=O)NN=C2CCCC2)cc1)c1ccccc1	11	0	9.3*	-1
CC1CCCCN1S(=O)(=O)c1ccc(C(=O)Nc2ccccc2-c2nc3ccccc3[nH]2)cc1 (centres undefined)	7	0	11*	nt
Cc1ccc(C(=O)Nc2ccc(N3CCCC3)cc2)c(C)c1	-7	0	2	-17
O=S(=O)(c1cnc[nH]1)N1CCCCCC1	nt	0	13*	-12
COC(=O)c1ccc(CSc2nnc(NC(=O)C3CC(=O)N(c4ccc5c(c4)OCCO5)C3)s2)cc1 (centres undefined)	7	0	-1	-6
CN(C)C(CNC(=S)Nc1ccc(F)cc1)c1cccnc1 (centres undefined)	4	0	10*	-21
Nc1c2c(nc3ccccc13)CCCC2	nt	0	-2	nt
Cc1ccc(SCC(=O)Nc2ccc(N3CCN(c4ccccc4)CC3)c(F)c2)cc1	2	0	1	-3
O=C(O)c1cccc(CN2C(=O)S/C(=C/c3ccccc3[N+](=O)[O-])C2=O)c1	11	nt	1	-16
Clc1ccc(OCCn2cnc(Cl)c2Cl)cc1	3	nt	-1	-11
c1ccc(CSC2=NCCCN2)cc1	nt	0	4	11
COc1ccc(C(=O)OC/C(O)=C(\C#N)c2nc3ccccc3[nH]2)cc1S(=O)(=O)N1CCOCC1	-1	0	-2	3
CCc1nnc(NS(=O)(=O)c2ccc(NC(=S)NC(=O)/C=C/c3ccccc3)cc2)s1	41*	-1	0	-2
O=C(NCc1ccco1)c1ccc(COc2ccccc2Cl)cc1	-3	0	13*	10
COc1cc(C(=O)NCc2ccc3c(c2)OCO3)c([N+](=O)[O-])cc1OC	-10	nt	nt	nt
Clc1ccccc1/C=N/NC1=Nc2cccc3cccc1c23	1	0	4	346*
CC(=O)NC1C(=O)N=C(SCC(=O)NC(C)c2ccccc2)NC1=O (centres undefined)	6	0	-3	34*
COc1ccc(-c2nnc(SCC(=O)Nc3ccc(C)cc3)n2C)cc1	nt	0	9.8*	-7
SMILES	Pf gametocyte	Hsp70 activator	Wee1 stabilizer	Mdm2 ligase inh
CN(C)c1ccc(/C=C/c2cccc[n+]2[O-])cc1	4	nt	9.9*	-1
Cc1cccc(N2C(=O)C(O)=C(C(=O)c3cccs3)C2c2ccc(Cl)cc2)n1 (centres undefined)	8	nt	1	-15
O=C(c1ccc(Cl)cc1)c1ccc(OCC(=O)N2CCOCC2)cc1	1	0	9.6*	-3
CCCCOC(=O)Nc1ccc(N2CCOCC2)cc1	14	0	2	nt
CCN(CC)CCOC(=O)c1ccc(NC(=O)/C=C/c2cccs2)cc1	12	0	3	-9
CC(C1CC1)N(Cc1ccccc1)C(=S)Nc1cccc(C(F)(F)F)c1 (centres undefined)	3	0	2	-11
Cc1ccc(NC(=S)Nc2ccc(-c3nnc4n3CCCCC4)cc2)cc1C	17	nt	nt	nt
CN(C)c1ccc(C(=O)OCC#CCSc2nnc(-c3cccc4ccccc34)o2)cc1	4	nt	nt	nt
CCOc1cccc(CN2CCN(Cc3ccc(C)o3)C(CCO)C2)c1O (centres undefined)	-11	1	9.3*	-17
O=C(N/N=C/c1ccc(-c2cccc([N+](=O)[O-])c2)o1)c1ccccc1O	nt	0	5	-14
O=C(COC(=O)CNC(=O)c1ccc(Cl)cc1)Nc1cccc(S(=O)(=O)N2CCCC2)c1	15	nt	-1	nt
CCOc1cccc(CN2CCN(CCc3ccccc3)C(CCO)C2)c1O (centres undefined)	2	0	-3	0
